Source: EPA's CvTdb concentration-time database
Where “and” joins values, the source holds several entries; their conditions need not be identical. Equal entries are not always repeated.

How the values were obtained:
human [1] = experiment: concentration in blood after dosing; conditions: inhalation
Outline: (§1)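 Data points giving concentration or amount against time came from published in vivo toxicokinetic studies and from two structured collections. PubMed searching, classifier screening and manual review located the studies. Most points were digitised from plot screenshots using WebPlotDigitizer, the rest were copied from tables, and all keep their reported units.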

rat = experiment: concentration in blood after dosing
human [2] = experiment: concentration in blood after dosing; negative times count back from the end of exposure; conditions: inhalation
Outline: as §1

Clc1ccccc1 [chlorobenzene]
human [1], dosed: chlorobenzene, 10 ppm, duration: 8 hr
Conditions	concentration in blood
8.065 h	182 µg/L
8.199 h	192 µg/L and 167 µg/L and 100 µg/L
8.252 h	145 µg/L
8.284 h	200 µg/L
8.434 h	120 µg/L
8.451 h	158 µg/L
8.532 h	65.3 µg/L
8.536 h	158 µg/L and 140 µg/L
8.617 h	112 µg/L
8.633 h	109 µg/L
8.82 h	107 µg/L
8.872 h	128 µg/L and 140 µg/L and 51.8 µg/L
9.018 h	102 µg/L
9.124 h	119 µg/L
9.201 h	49.6 µg/L and 92.9 µg/L
9.205 h	119 µg/L
9.387 h	98.1 µg/L
9.533 h	78.8 µg/L and 44.2 µg/L
9.537 h	108 µg/L
9.582 h	100 µg/L
9.87 h	96 µg/L and 69.7 µg/L and 42.1 µg/L
10.2 h	40.5 µg/L and 77.5 µg/L and 91.3 µg/L
10.53 h	50.2 µg/L and 63.4 µg/L and 71.5 µg/L
10.86 h	41.7 µg/L
10.87 h	58.7 µg/L and 66.2 µg/L
11.2 h	60.9 µg/L

ClCCl [methylene chloride]
rat, dosed: methylene chloride, 125 mg/kg, oral, male, Wistar
Conditions	concentration in blood [mg/L]
0.1027 h	114
0.1096 h	35.7
0.1406 h	101
0.1438 h	37.3
0.1715 h	96.2
0.1781 h	38.7
0.2228 h	93.9
0.2329 h	39.9
0.2708 h	88.1
0.2808 h	41
0.3223 h	79.6
0.3356 h	39.8
0.3704 h	71.1
0.3836 h	38.3
0.4252 h	65.4
0.4315 h	34.6
0.5041 h	57.1
0.5205 h	36.1
0.7539 h	41.6
0.7671 h	27.6
1.007 h	31.4
1.014 h	24
1.5 h	16.9
1.514 h	14.9
2.002 h	8.75
2.014 h	9.35
2.498 h	3.47
2.514 h	11.3
3.014 h	9.84
3.507 h	6.9
4.007 h	5.98
4.507 h	4.86
5 h	1.82
129 s	59.8
173 s	15.7
247 s	29.8
248 s	101

rat, dosed: methylene chloride, dermal, duration: 4 hr, male, Fischer-344
Conditions	concentration in blood [mg/L]
0.5086 h, 100000 ppm	57.3
0.5196 h, 60000 ppm	29.8
0.5257 h, 30000 ppm	11.3
1.007 h, 100000 ppm	67.3
1.008 h, 60000 ppm	45.9
1.013 h, 30000 ppm	21.1
1.988 h, 100000 ppm	79.8
1.99 h, 60000 ppm	43.4
1.996 h, 30000 ppm	30
2.977 h, 100000 ppm	97.7
2.987 h, 60000 ppm	44.7
2.989 h, 30000 ppm	29.8
3.973 h, 100000 ppm	98.1
3.974 h, 60000 ppm	52.2
3.978 h, 30000 ppm	23.6

concentration in blood [mg/L], human [2], dosed: methylene chloride, duration: 6 hr
Conditions	1.928 h	2.051 h	5.959 h	6.02 h	16.03 h	16.07 h	23.99 h	276 s
100 ppm	–	0.155	0.0624	–	0.012	–	–	–
350 ppm	0.899	–	–	0.342	–	0.0774	0.036	5.76

concentration in blood [mg/L], human [2], dosed: methylene chloride, duration: 6 hr, during exposure
Conditions	-58 s	-2.95 h	-2.858 h
100 ppm	1.02	1.09	–
350 ppm	–	–	5.83

CCOC(C)(C)C [ethyl tert-butyl ether]
concentration in blood [µM], human [1], dosed: ethyl tert-butyl ether, duration: 4 hr
Conditions	2.045 h	4.023 h	4.057 h	6.068 h	7.977 h	9.972 h	11.98 h	23.9 h	61 s	184 s
4.5 ppm	0.371	0.117	–	–	–	–	–	–	1.32	–
40.6 ppm	3.35	–	1.94	1.75	0.941	1.1	0.762	0.171	–	12

COc1ccccc1N=Nc1c(O)ccc2ccccc12 [Solvent red1]
rat, dosed: Solvent red1, 20 mg/kg, oral, Sprague Dawley
Conditions	concentration in blood [mg/L]
0.2399 h	0.122
0.4077 h	0.341
0.7668 h	0.99
1.067 h	0.51
1.606 h	0.274
2.085 h	0.139
2.561 h	0.0905
3.615 h	0.0464
4.567 h	0.0158
5.518 h	0.0103
7.58 h	0.00835
9.583 h	0.0046
13.09 h	0.00434
18.04 h	0.00127
24.03 h	0.000824
251 s	0.00262

CC(C)(C)O [tert-butanol]
human [2], dosed: methyl tert-butyl ether, 25 ppm, duration: 4 hr, male
Conditions	concentration in blood [µmol/L]
0.1966 h	14.8
0.4673 h	15.1
0.8191 h	15.4
2.091 h	14.8
6.879 h	11.6
20.02 h	4.27

human [2], dosed: methyl tert-butyl ether, 25 ppm, duration: 4 hr, male, during exposure
Conditions	concentration in blood [µmol/L]
-3.999 h	0.0102
-3.435 h	3.36
-2.296 h	6.17
-1.076 h	10.4
-0.2367 h	13.1

BrCBr [dibromomethane]
rat, dosed: dibromomethane, dermal, duration: 4 hr, male, Fischer-344
Conditions	concentration in blood [mg/L]
0.4941 h, 500 ppm	0.965
0.5004 h, 5000 ppm	8.99
0.5042 h, 10000 ppm	34.2
0.5051 h, 1000 ppm	1.17
0.9982 h, 500 ppm	1.28
0.9999 h, 5000 ppm	14.7
1.004 h, 10000 ppm	55.2
1.005 h, 1000 ppm	2.09
2.005 h, 500 ppm	1.29
2.007 h, 1000 ppm	2.72
2.011 h, 10000 ppm	90.1
2.014 h, 5000 ppm	30
2.998 h, 1000 ppm	3.02
2.998 h, 10000 ppm	120
3 h, 500 ppm	1.15
3.005 h, 5000 ppm	38.2
4.005 h, 1000 ppm	3.13
4.005 h, 10000 ppm	142
4.007 h, 500 ppm	1.28
4.017 h, 5000 ppm	44.9

CCCCCCCCCC [decane]
rat, dosed: decane, 1200 ppm, inhalation, duration: 4 hr
Conditions	concentration in blood [µg/g]
0.51 h	0.855
0.5118 h	1.32
0.5126 h	1.61
0.5141 h	0.232
1.018 h	0.402
1.021 h	0.836
1.022 h	1.06
1.023 h	1.4
2.003 h	0.669
2.007 h	0.196
2.01 h	0.37
2.011 h	0.451
3.997 h	0.455
4.002 h	0.176
4.003 h	0.21
5.5 min	4.98
335 s	6.97
338 s	8.67
